Article PMC7141409 (Journal of biomolecular NMR, 2019)

Key:
[1] = chymotrypsin-based two-step assay; cited from earlier work
[2] = tested on: ^15N-OsIAA11^72−125 (W104-P105 peptide bond); test: Nzz-exchange: catalyzed cis-trans exchange of W104-P105; assay type: biochemical, rice
Outline: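 15N-labeled OsIAA11 72–125 substrate (800μM) with 16μM enzyme (LRT2 mutant or homolog) in NMR buffer (50mM KCl, 20mM KPO4, 3mM TCEP, 5mM NaN3, 0.1% protease inhibitor cocktail, pH=6.67). Protein concentrations were set by A280 using theoretical extinction coefficients. Nzz-exchange spectra were processed to give the observed cis-trans exchange rate (kexobs) of the W104-P105 bond with uncertainties.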

Substance	Catalytic activity on W-P substrate [1]	Nzz exchange crosspeaks / activity ([2]; 16μM enzyme, 800μM OsIAA11^72–125)	Nzz-measured kexobs ([2]; 1H-15N Nzz exchange, 16μM enzyme, 800μM OsIAA11^72–125, NMR buffer pH=6.67)	Activity relative to WT LRT2 on OsIAA11 ([2]; Nzz, % of WT LRT2 activity)
hCypA W121A: hCypA W121A mutant	negligible catalytic activity	–	–	–
hCypA: human cyclophilin A [reference compound]	–	clear exchange crosspeaks	0.69 ± 0.04 s⁻¹	110%
